# Bioassay records (PubChem BioAssay)
# NS3 helicase inh: inhibitors of HCV NS3 helicase, primary screen, biochemical, Cy5 molecular beacon fluorescence. NS3 helicase DNA unwinding. inhibition, % at 10.9 µM. 290,000 tested, 0.56% active. AID 1800, 2009;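 active = inhibition above the mean of all tested compounds plus 3 SD, set per campaign, cut at about 35% in these data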;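 also: 0% = DMSO wells and 100% = thioflavine S control wells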
#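 Assay system: hepatitis C virus NS3 helicase domain fragment enzyme. Also added: annealed dual-labelled DNA beacon duplex, ATP-started. Timing: 1 h reaction at 25 °C, ATP-initiated. Technique: Cy5 fluorescence at 0 and 60 min, beacon hairpin quenching. Evaluation: % inhibition of unwinding. Replication: one well per compound.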
# ZTA counter: blocks Epstein-Barr virus ZTA, an EBNA-1 counter-screen; P03206; ZTA-DNA binding, fluorescence polarization; inhibition, % at 11 µM; 320,000 tested, 0.15% active; in the data active = inhibition above about 33%
# Target sequence (P03206 whole entry, looked up): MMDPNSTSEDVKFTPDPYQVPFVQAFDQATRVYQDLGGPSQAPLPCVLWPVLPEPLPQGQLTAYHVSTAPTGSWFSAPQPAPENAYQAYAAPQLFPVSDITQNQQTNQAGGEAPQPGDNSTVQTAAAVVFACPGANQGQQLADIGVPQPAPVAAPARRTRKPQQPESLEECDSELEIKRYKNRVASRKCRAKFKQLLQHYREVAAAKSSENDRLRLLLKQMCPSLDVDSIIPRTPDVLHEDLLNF
# EBNA-1 inh: EBNA-1 DNA-binding inhibitors, primary screen, biochemical, fluorescence polarization; inhibition, % at 14.8 µM; 300,000 tested, 0.34% active; AID 1950, 2009; in the data active = inhibition above about 28%
# HCV core dimer: inhibitors of HCV core protein dimerization, primary screen, biochemical, TR-FRET, high-throughput | 300,000 tested, 0.33% active | TR-FRET GST/Flag-core106 dimerization, 1536-well | inhibition, % at 5 µM;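 active = inhibition above the mean of all tested compounds plus 3 SD, set per screening campaign, cut at about 45% in these data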
#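 System: GST/Flag-tagged HCV core106 proteins. Incubation: compound-protein-antibody incubation 4 h at 22.5 °C. Technique: HTRF with 340 nm excitation, 617/671 nm emission. Medium: KF-containing HEPES buffer, pH 7.45, DTT, CHAPS, BSA. Read-out: inhibition (%) from 671 over 617 nm ratio. Also added: Eu(K)-anti-GST 90 ng/mL plus XL665-anti-Flag 1 µg/mL.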
# UBC9 SUMO inh: inhibitors of in vitro SUMOylation cascade, primary screen, biochemical, HTRF, uHTS; SUMO-conjugating enzyme UBC9 (Homo sapiens), P63279; HTRF SUMOylation assay, SAE1/SAE2 + UBC9; inhibition, % at 35 µM; 290,000 tested, 0.36% active; AID 2006, 2009; in the data active = inhibition above about 50%, passing the limit was not always enough
# Target sequence (P63279 whole entry, looked up): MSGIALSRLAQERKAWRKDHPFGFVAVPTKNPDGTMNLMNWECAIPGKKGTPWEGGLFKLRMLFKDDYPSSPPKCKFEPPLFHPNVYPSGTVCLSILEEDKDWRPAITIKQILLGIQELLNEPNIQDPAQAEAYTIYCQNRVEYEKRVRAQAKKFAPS
# ZTA inh confirm: EBV Zta binding to ZRE DNA, inhibitors, confirmation, biochemical, fluorescence polarization, triplicate; shares compounds with ZTA counter; inhibition, % at 11.1 µM; 320 tested, 30% active; AID 2361, 2010;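 active = mean inhibition across triplicate runs above the hit threshold derived for the original primary screen, cut at about 33% in these data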;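 also: 0% = Zta with DMSO and 100% = wells lacking Zta protein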
# EBNA1 counter: EBNA-1 DNA-binding inhibition, counter-screen for ZTA inhibitor project, biochemical, fluorescence polarization; 320 tested, under 10 active; inhibition, % at 14.8 µM; AID 2362, 2010; shares compounds with ZTA counter; call rule not given here
# * = called active by the depositor; x = not tested or not shown; ! = not confirmed by another sample. Only some compounds are listed: those with a hit (about 1.4% of all), similar ones and a draw of the others.
SMILES,NS3 helicase inh,ZTA counter,EBNA-1 inh,HCV core dimer,UBC9 SUMO inh,ZTA inh confirm,EBNA1 counter
COC(=O)C1=C(C)NC(C)=C(C(=O)OC)C1C(=O)OCC(=O)c1ccc(Br)cc1,x,-2,x,x,x,x,x
CCC(=O)Nc1ccc2oc(-c3cccnc3)nc2c1,0,-6,2,3,47,x,x
Cc1nn(-c2cccc(Cl)c2)c(Cl)c1/C=N/NC(=O)c1cccs1,22,16,9,4,34,x,x
CCOC(=O)c1c(CSc2ccc(CC)cc2)oc2ccc(O)c(CN(C)C)c12,-108,34*,12,0,3,4,1
CCOC(=O)c1ccc(NC(=O)CN2C(=O)NC3(CCCCCCC3)C2=O)cc1,x,16,x,x,x,x,x
CCOC(=O)c1cnc(-c2ccccc2)nc1N,1,9,7,-4,26,x,x
CCOC1(OCC)N=C(N)C2(C#N)C(c3cccc(C)c3)C12C#N (stereo not drawn),-7,67*,5,7,10,-6,-8
Clc1ccc(OCCSc2ncccn2)c(Br)c1,0,106*,9,0,-18,8,4
C#CCOCCOCCOCCNc1nc(N2CCN(C(=O)CCCCCCCCCCNC(=O)Cn3cc(CCCCCN)nn3)CC2)nc(N2CCN(C(=O)CCCCCCCCCCNC(=O)[C@H]([C@@H](C)CC)n3cc(CCCCN=C(N)N)nn3)CC2)n1,x,61*,3,0,x,48*,-11
N#Cc1c(NC(=O)/C=C/c2ccco2)sc2c1CCCC2,34,13,-1,4,40,x,x
COC(=O)Cn1c2ccc(OC)cc2c2nc3ccccc3nc21,-4,-5,7,-5,27,x,x
CCN1CCN(Cc2ccc(NC(=O)c3cc(NC(=O)c4cc5cccc(OC)c5o4)cc(OC)c3)cc2C(F)(F)F)CC1,x,37*,6,0,6,9,-6
CCCC1Nc2ccc(C(=O)O)cc2C2C=CCC12 (stereo not drawn),27,25,9,-9,37,x,x
CCOc1ccc(N2C(=O)/C(=C/c3ccccc3)N=C2SC)cc1,0,42*,-1,4,25,1,-4
O=C1/C(=C\c2c(NCCOCCO)nc3ccccn3c2=O)SC(=S)N1Cc1ccco1,9,42*,2,6,18,24,7
N#CCC(=O)N/N=C\c1cc(Br)ccc1OC/C=C/c1ccccc1,8,x,x,x,-4,x,x
Cc1ccc(N(CC(=O)NC2CCCC2)C(=O)c2nsc(Cl)c2Cl)cc1,4,2,6,14,15,x,x
Cn1nc(-c2ccccn2)nc2c(=O)n(C)c(=O)nc1-2,1,73*,7,31,102*,69*,-4
C#CCOCCOCCOCCNc1nc(N2CCN(C(=O)CCCCCCCCCCNC(=O)[C@H]([C@@H](C)CC)n3cc(CCCCN=C(N)N)nn3)CC2)nc(N2CCN(C(=O)CCCCCCCCCCNC(=O)[C@H](CCCCN)n3cc(C)nn3)CC2)n1,x,56*,6,22,x,68*,-9
COc1ccc(OCc2cc(C(=O)NCc3cccc(C)n3)no2)c(Cl)c1,-19,4,2,-1,17,x,x
O=C(CCN1C(=O)/C(=C\c2ccco2)SC1=S)Nc1ccc(C(=O)O)c(O)c1,26,44*,-1,4,x,9,7
c1ccc2c(C3CCO3)cccc2c1 (stereo not drawn),x,-19,x,x,x,x,x
